Reference: ChEMBL document CHEMBL2311385, “Enhancing macrocyclic diterpenes as multidrug-resistance reversers: structure-activity studies on jolkinol D derivatives” (J Med Chem, 2013)

Tests used:
[1] = system: P-glycoprotein 1 / MDR1 (Homo sapiens); experiment: Selectivity index, ratio of IC50 for chemosensitive mouse L5178Y cells to IC50 for chemoresistant mouse L5178Y cells expressing human MDR1 gene
[2] = molecular target: T1, ATP-dependent translocase ABCB1 (Homo sapiens, UniProt P08183); experiment: Inhibition of human Pgp expressed in mouse L5178Y cells assessed as potentiation of doxorubicin-induced cytotoxicity after 48 hrs by MTT assay; assay type: cell-based
Procedure, shortened: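 Checkerboard combination with doxorubicin (14.7–0.1 μM) across one axis and 2-fold dilutions of modifier on the other, at a fixed drug ratio. MDR L5178Y cells seeded at 2 × 10^5 cells/mL and incubated 48 h, growth read by MTT. Combination index from the Chou–Talalay median-effect equation at 50% inhibition, using the best combination ratio. CI <1 synergy, =1 additivity, >1 antagonism.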

L5178Y [3] = experiment: Cytotoxicity against chemoresistant mouse L5178Y cells expressing human MDR1 gene after 72 hrs by MTT assay; assay type: ADME, cell-based
Procedure, shortened: (§1)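 L5178Y parental and human MDR1-transfected mouse T-cell lymphoma cells grown in McCoy's 5A with 10% heat-inactivated horse serum at 37 °C, 5% CO2. Cells seeded at 1 × 10^5/mL and given 2-fold serial dilutions in duplicate wells for 72 h. MTT added for 4 h, then SDS overnight, OD 550 nm (ref 630). IC50 from curve fitting over three independent experiments. Selectivity index = IC50(PAR)/IC50(MDR).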

[4] = molecular target: T1, ATP-dependent translocase ABCB1; experiment: Inhibition of human Pgp-mediated rhodamine 123 efflux expressed in mouse L5178Y cells assessed as fluorescence activity ratio at 2 uM after 10 mins by flow cytometric analysis; assay type: cell-based
Procedure, shortened: (§2)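 PAR and MDR L5178Y cells at 2 × 10^6 cells/mL in serum-free McCoy's 5A, compound at 2 or 20 μM. Verapamil 22 μM as positive control, DMSO 2% as solvent control. After 10 min at room temperature, rhodamine-123 added (5.2 μM final) for 20 min at 37 °C. Cells washed twice, resuspended in PBS, and mean FL-1 of 20 000 cells read by flow cytometry. FAR = (MDR treated/untreated)/(PAR treated/untreated).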

[5] = molecular target: T1, ATP-dependent translocase ABCB1; experiment: Inhibition of human Pgp-mediated rhodamine 123 efflux expressed in mouse L5178Y cells assessed as fluorescence activity ratio at 20 uM after 10 mins by flow cytometric analysis; assay type: cell-based
Procedure, shortened: as §2

L5178Y [6] = experiment: Cytotoxicity against chemosensitive mouse L5178Y cells after 72 hrs by MTT assay; assay type: cell-based
Procedure, shortened: as §1

L5178Y [7] = experiment: Toxicity against chemoresistant mouse L5178Y cells expressing human MDR1 gene at >40 uM after 10 mins by flow cytometric analysis; assay type: cell-based
Procedure, shortened: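 Toxicity during the rhodamine-123 accumulation assay, tested at 2, 20, 40 and 80 μM, was judged from shifts in flow-cytometric forward scatter and side scatter.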

P-gp (ABCB1) = P-gp (ABCB1) (Homo sapiens, UniProt P08183); experiment: Inhibition of human Pgp expressed in mouse L5178Y cells assessed as reversal of chemoresistance at 20 uM after 10 mins by flow cytometric analysis; assay type: cell-based
Procedure, shortened: (§3)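 MDR L5178Y cells preincubated 10 min with compound, then loaded with rhodamine-123 (5.2 μM final) for 20 min at 37 °C and read by flow cytometry. The percentage of cells reverted to a chemosensitive phenotype was obtained by Overton cumulative histogram subtraction, channel by channel.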

[8] = molecular target: T1, ATP-dependent translocase ABCB1; experiment: Inhibition of human Pgp-mediated rhodamine 123 efflux expressed in mouse L5178Y cells assessed as reversal of chemoresistance after 10 mins by flow cytometric analysis; assay type: cell-based
Procedure, shortened: as §3

T1 sequence (P08183 whole entry): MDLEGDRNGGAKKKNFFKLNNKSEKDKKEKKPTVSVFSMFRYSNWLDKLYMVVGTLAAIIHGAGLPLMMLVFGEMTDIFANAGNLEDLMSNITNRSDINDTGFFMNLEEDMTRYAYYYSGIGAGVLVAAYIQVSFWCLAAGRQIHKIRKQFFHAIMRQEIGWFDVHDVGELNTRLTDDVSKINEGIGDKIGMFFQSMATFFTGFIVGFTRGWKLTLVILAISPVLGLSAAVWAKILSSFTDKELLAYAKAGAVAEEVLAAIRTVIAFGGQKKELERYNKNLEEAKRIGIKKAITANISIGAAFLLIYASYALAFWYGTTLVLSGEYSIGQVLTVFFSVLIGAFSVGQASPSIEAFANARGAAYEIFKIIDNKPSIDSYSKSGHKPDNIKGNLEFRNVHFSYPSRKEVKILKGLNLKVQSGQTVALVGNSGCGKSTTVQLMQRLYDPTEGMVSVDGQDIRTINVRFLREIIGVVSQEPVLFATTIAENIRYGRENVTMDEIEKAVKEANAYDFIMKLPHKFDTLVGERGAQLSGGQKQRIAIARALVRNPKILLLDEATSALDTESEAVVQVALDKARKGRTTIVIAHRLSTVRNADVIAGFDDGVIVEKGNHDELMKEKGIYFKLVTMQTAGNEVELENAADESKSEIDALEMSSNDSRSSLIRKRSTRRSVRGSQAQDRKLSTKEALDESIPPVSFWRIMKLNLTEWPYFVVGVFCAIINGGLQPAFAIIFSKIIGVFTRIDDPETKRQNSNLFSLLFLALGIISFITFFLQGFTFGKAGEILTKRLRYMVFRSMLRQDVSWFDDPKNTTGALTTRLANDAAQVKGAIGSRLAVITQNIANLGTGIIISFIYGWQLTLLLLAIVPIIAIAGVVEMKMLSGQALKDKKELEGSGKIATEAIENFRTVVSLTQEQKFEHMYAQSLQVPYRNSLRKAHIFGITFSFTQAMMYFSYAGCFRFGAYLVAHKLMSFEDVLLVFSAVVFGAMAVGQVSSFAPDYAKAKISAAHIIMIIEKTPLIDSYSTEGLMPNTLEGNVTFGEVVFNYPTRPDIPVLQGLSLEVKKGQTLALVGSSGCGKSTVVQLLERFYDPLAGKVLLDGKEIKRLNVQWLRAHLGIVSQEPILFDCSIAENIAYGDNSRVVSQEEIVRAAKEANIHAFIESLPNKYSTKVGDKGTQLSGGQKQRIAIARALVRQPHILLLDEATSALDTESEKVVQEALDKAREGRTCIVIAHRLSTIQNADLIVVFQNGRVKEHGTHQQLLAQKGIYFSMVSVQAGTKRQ
Chain of P-gp (ABCB1) (P08183 whole entry): as above

Ratio [4] | Ratio [5] | inhibition at 10 min, 20 µM (P-gp (ABCB1)) [%] | inhibition (INH) [8] | Structure (SMILES) | selectivity ratio [1] | CI [2] | IC50 (L5178Y [3]) [µM] | IC50 (L5178Y [6]) [µM] | Activity (L5178Y [7])
1.16 | 33.76 | – | – | CC(=O)O[C@H]1[C@@H](C)C[C@]2(OC(C)=O)C(=O)/C(C)=C/[C@@H]3[C@H](CC/C(C)=C/[C@@H]12)C3(C)C [JOLKINOATE A] | 0.6 | 0.18 | 60.4 | 38.2 | –
2.95 | 30.64 | – | – | CCC(=O)O[C@H]1[C@@H](C)C[C@]2(OC(C)=O)C(=O)/C(C)=C/[C@@H]3[C@H](CC/C(C)=C/[C@@H]12)C3(C)C [JOLKINOATE B] | 0.8 | 0.34 | 22.2 | 18.3 | Toxic
5.15 | 107.89 | – | – | CCCC(=O)O[C@H]1[C@@H](C)C[C@]2(OC(C)=O)C(=O)/C(C)=C/[C@@H]3[C@H](CC/C(C)=C/[C@@H]12)C3(C)C [JOLKINOATE C] | 0.9 | 0.39 | 26.8 | 24 | Toxic
1.74 | 25.69 | – | – | CCCCCCCCCCCC(=O)O[C@H]1[C@@H](C)C[C@]2(OC(C)=O)C(=O)/C(C)=C/[C@@H]3[C@H](CC/C(C)=C/[C@@H]12)C3(C)C [JOLKINOATE D] | 0.6 | 2.02 | 60.3 | 38.7 | –
7.14 | 12.13 | – | – | CCCC(C)C(=O)O[C@H]1[C@@H](C)C[C@]2(OC(C)=O)C(=O)/C(C)=C/[C@@H]3[C@H](CC/C(C)=C/[C@@H]12)C3(C)C (stereo not given in full) [JOLKINOATE E] | 0.9 | 0.23 | 18.8 | 17.2 | Toxic
4.99 | 77.25 | – | – | CCC(CC)C(=O)O[C@H]1[C@@H](C)C[C@]2(OC(C)=O)C(=O)/C(C)=C/[C@@H]3[C@H](CC/C(C)=C/[C@@H]12)C3(C)C [JOLKINOATE F] | 1 | 0.25 | 14.7 | 14.3 | Toxic
10.55 | 52.66 | – | – | CCCCC(CC)C(=O)O[C@H]1[C@@H](C)C[C@]2(OC(C)=O)C(=O)/C(C)=C/[C@@H]3[C@H](CC/C(C)=C/[C@@H]12)C3(C)C (stereo not given in full) [JOLKINOATE G] | 0.4 | 0.31 | 48.9 | 20.6 | Toxic
24.15 | 84.22 | 70.2 | Dose-dependent effect | CC(=O)O[C@]12C[C@H](C)[C@H](OC(=O)c3ccccc3)[C@@H]1/C=C(\C)CC[C@H]1[C@@H](/C=C(\C)C2=O)C1(C)C [JOLKINOATE I] | 1 | 0.35 | 33.1 | 34.7 | –
21.11 | 56.88 | – | Dose-dependent effect | CC(=O)O[C@]12C[C@H](C)[C@H](OC(=O)c3ccc(C)cc3)[C@@H]1/C=C(\C)CC[C@H]1[C@@H](/C=C(\C)C2=O)C1(C)C [JOLKINOATE J] | 0.9 | 0.26 | 45.1 | 41.2 | –
28.09 | 109.17 | 95 | Dose-dependent effect | COc1ccc(C(=O)O[C@H]2[C@@H](C)C[C@]3(OC(C)=O)C(=O)/C(C)=C/[C@@H]4[C@H](CC/C(C)=C/[C@@H]23)C4(C)C)cc1 [JOLKINOATE K] | 0.7 | 0.3 | 32.7 | 21.7 | –
9.32 | 28.66 | – | – | CC(=O)O[C@]12C[C@H](C)[C@H](OC(=O)c3cccc(C(F)(F)F)c3)[C@@H]1/C=C(\C)CC[C@H]1[C@@H](/C=C(\C)C2=O)C1(C)C [JOLKINOATE L] | 0.8 | 0.27 | 52.6 | 44 | –
16.06 | 52.77 | – | Dose-dependent effect | CC(=O)O[C@]12C[C@H](C)[C@H](OS(=O)(=O)c3ccccc3)[C@@H]1/C=C(\C)CC[C@H]1[C@@H](/C=C(\C)C2=O)C1(C)C [JOLKINOATE M] | 0.8 | 0.21 | 15 | 12.1 | –
0.84 | 3.38 | – | – | C/C1=C\[C@H]2[C@@H](O)[C@@H](C)C[C@]2(O)C(=O)/C(C)=C/[C@@H]2[C@H](CC1)C2(C)C [JOLKINODIOL] | 0.7 | 0.65 | 48.9 | 36.4 | –
0.79 | 0.92 | – | – | CC(=O)O[C@]12C[C@H](C)[C@H](O)[C@@H]1/C=C(\C)CC[C@H]1[C@@H](/C=C(\C)C2=O)C1(C)C [JOLKINOL D] | 0.9 | 0.26 | 99.7 | 89.9 | –
